The test system of data set [1] is Staphylococcus aureus. The experiment in a line: Minimum inhibitory concentration against Staphylococcus aureus H 228. The data set is classed as functional. A digest of the protocol:
(§1)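 Tested by microtitration against a panel of 10 Gram-positive and Gram-negative organisms. MIC is reported in μg/mL.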

Another data set deals with Enterobacter cloacae. As to the kind of experiment: Minimum inhibitory concentration against Enterobacter cloacae MA 2646. The format is functional.
Data set [2] is described as follows: The no effect dose (NED) for phototoxicity in mouse. The data set is classed as organism-based. The conditions noted are these: in vivo, read-out: NED. In short, it runs like this: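 Female CD-1 mice were depilated and dosed orally, with five animals per dose plus controls. After each dose the mice were exposed to UVA for 3 h. This was repeated daily for 4 days. Any redness or erythema relative to control was scored positive. The value is the highest dose producing no effect, in mg/kg.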

In data set [3] the test system is Mus musculus. As to the kind of experiment: In vivo antibacterial activity against Streptococcus pyogenes after following subcutaneous administration. The format is functional. The following applies: sc, read-out: PD50. A digest of the protocol: (§2)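 Acute lethal systemic infection in female Charles River CD-1 mice. Compound given orally or subcutaneously. Potency expressed as median protective dose (PD50, mg/kg), the dose preventing death in 50% of animals.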

For another data set, the system named is Pseudomonas aeruginosa. As to the kind of experiment: Minimum inhibitory concentration against U1-18 cell line from Pseudomonas aeruginosa. The format is functional. A digest of the protocol: as §1
The test system of a further data set is Streptococcus pyogenes. The experiment in a line: Minimum inhibitory concentration against Streptococcus pyogenes C203. The format is functional. In short, it runs like this:
as §1

The subject of the next data set is Providencia rettgeri. The experiment in a line: Minimum inhibitory concentration against M1771 strain of Providencia rettgeri. The data set is classed as functional. In short, it runs like this: as §1
Another data set relates to Streptococcus pneumoniae. The experiment in a line: Minimum inhibitory concentration tested against Streptococcus pneumoniae SV-1. The data set is classed as functional. A digest of the protocol: as §1
For data set [4], the system named is Mus musculus. The experiment in a line: In vivo antibacterial activity against Streptococcus pyogenes after following oral administration. The data set is classed as functional. The conditions noted are these: read-out: PD50. A digest of the protocol:
as §2

Data set [5] concerns Staphylococcus aureus. As to the kind of experiment: Minimum inhibitory concentration against Staphylococcus aureus UC-76. The format is functional. In short, it runs like this:
as §1

For a further data set, the system named is Escherichia coli. The experiment in a line: Minimum inhibitory concentration against Escherichia coli Vogel. The data set is classed as functional. In short, it runs like this: as §1
The next data set relates to Klebsiella pneumoniae. As to the kind of experiment: Minimum inhibitory concentration against Klebsiella pneumoniae MGH-2. The format is functional. In short, it runs like this:
as §1

Data set [6] deals with Mus musculus. The experiment in a line: In vivo antibacterial activity against Escherichia coli after following oral administration. The format is functional. The conditions noted are these: read-out: PD50. A digest of the protocol: as §2
Another data set relates to Enterococcus faecalis. As to the kind of experiment: Minimum inhibitory concentration against Streptococcus faecalis MGH-2. The format is functional. In short, it runs like this:
as §1

The test system of data set [7] is Mus musculus. The experiment in a line: In vivo antibacterial activity against Escherichia coli after following subcutaneous administration. The format is functional. The following applies: sc, read-out: PD50. A digest of the protocol:
as §2

The next data set concerns V79. As to the kind of experiment: Clonogenic cytotoxicity against Hamster V-79 cells. The conditions noted are these: Cricetulus griseus. The data set is classed as cell-based.

Molecules are shown by their SMILES. ≈ marks a conversion by molar mass, not a printed value.

Turning to `CC(C)(N)[C@H]1CCN(c2nc3c(cc2F)c(=O)c(C(=O)O)cn3C2CC2)C1.Cl`, the MIC in the data set on Staphylococcus aureus [1] came out at 0.1 µg/mL; against Enterobacter cloacae it was 0.2 µg/mL; against Pseudomonas aeruginosa it was 3.1 µg/mL; against Streptococcus pyogenes, 0.1 µg/mL; in the data set with Providencia rettgeri, 0.8 µg/mL; in the data set on Streptococcus pneumoniae, 50 ng/mL. For the same compound, the MIC in the data set with Staphylococcus aureus [5] is 25 ng/mL; against Escherichia coli, 0.2 µg/mL; in the data set on Klebsiella pneumoniae, 0.4 µg/mL; against Enterococcus faecalis, 0.1 µg/mL. Further, the NOAEL in data set [2] was found to be 55 mg/kg. Moreover, the ED50 was found to be 6 mg/kg in the data set with Mus musculus [3], 32 mg/kg in the data set with Mus musculus [4], 10 mg/kg with Mus musculus [6] and 3 mg/kg with Mus musculus [7].
By IC50 is commonly meant the point on the concentration scale where inhibition reaches its midpoint. High values mean weaker potency in that assay, low ones greater potency in that assay. On to `C[C@H](N)C1CCN(c2nc3c(cc2F)c(=O)c(C(=O)O)cn3C2CC2)C1` (stereo partly drawn), for which the MIC in the data set with Staphylococcus aureus [1] turned out to be 0.05 µg/mL (≈ 0.139 µM); against Enterobacter cloacae, 0.05 µg/mL (≈ 0.139 µM); against Pseudomonas aeruginosa it was 0.8 µg/mL (≈ 2.22 µM); with Streptococcus pyogenes, 0.013 µg/mL (≈ 0.0361 µM); with Providencia rettgeri, 0.4 µg/mL (≈ 1.11 µM); with Streptococcus pneumoniae it was 6 ng/mL (≈ 0.0166 µM). The MIC against Staphylococcus aureus [5] is 6 ng/mL (≈ 0.0166 µM); with Escherichia coli it was 0.05 µg/mL (≈ 0.139 µM); in the data set with Klebsiella pneumoniae, 0.1 µg/mL (≈ 0.277 µM); against Enterococcus faecalis, 0.05 µg/mL (≈ 0.139 µM). In addition, the NOAEL in data set [2] came to 67 mg/kg. Also, the ED50 worked out at 2 mg/kg with Mus musculus [3], 14 mg/kg in the data set with Mus musculus [4], 6 mg/kg in the data set with Mus musculus [6] and 1 mg/kg with Mus musculus [7]. Besides, the IC50 in the data set on V79 amounted to 100 µg/mL (≈ 277 µM).
Regarding `CC(C)(N)[C@@H]1CCN(c2nc3c(cc2F)c(=O)c(C(=O)O)cn3C2CC2)C1.Cl`, the MIC in the data set with Staphylococcus aureus [1] came out at 0.1 µg/mL; against Enterobacter cloacae it was 0.1 µg/mL; in the data set on Pseudomonas aeruginosa, 1.6 µg/mL; against Streptococcus pyogenes, 0.013 µg/mL; against Providencia rettgeri, 0.4 µg/mL; in the data set on Streptococcus pneumoniae, 6 ng/mL. Further, the MIC in the data set with Staphylococcus aureus [5] was 3 ng/mL; in the data set with Escherichia coli it was 0.05 µg/mL; with Klebsiella pneumoniae it was 0.2 µg/mL; with Enterococcus faecalis, 0.05 µg/mL. Besides, the NOAEL in data set [2] turned out to be 73 mg/kg. The ED50 amounted to 1 mg/kg in the data set with Mus musculus [3], 4 mg/kg in the data set on Mus musculus [4], 5 mg/kg in the data set on Mus musculus [6] and 1 mg/kg in the data set with Mus musculus [7]. Moreover, half-maximal inhibition in the data set on V79 (IC50) required 130 µg/mL.
For the compound `C[C@@H](N)C1CCN(c2nc3c(cc2F)c(=O)c(C(=O)O)cn3C2CC2)C1` (stereo partly drawn), the MIC with Staphylococcus aureus [1] was found to be 0.025 µg/mL (≈ 0.0694 µM); against Enterobacter cloacae it was 0.05 µg/mL (≈ 0.139 µM); in the data set on Pseudomonas aeruginosa, 0.4 µg/mL (≈ 1.11 µM); with Streptococcus pyogenes it was 0.013 µg/mL (≈ 0.0361 µM); in the data set with Providencia rettgeri, 0.1 µg/mL (≈ 0.277 µM); in the data set with Streptococcus pneumoniae it was 3 ng/mL (≈ 0.00832 µM). Further, the MIC in the data set with Staphylococcus aureus [5] came to 3 ng/mL (≈ 0.00832 µM); in the data set with Escherichia coli, 0.025 µg/mL (≈ 0.0694 µM); with Klebsiella pneumoniae, 0.05 µg/mL (≈ 0.139 µM); in the data set with Enterococcus faecalis, 0.013 µg/mL (≈ 0.0361 µM). The NOAEL in data set [2] amounted to 30 mg/kg. Besides, the ED50 stood at 1 mg/kg in the data set on Mus musculus [3], 3 mg/kg in the data set on Mus musculus [4], 2 mg/kg with Mus musculus [6] and 0.4 mg/kg in the data set with Mus musculus [7]. Further, the concentration for half-maximal inhibition (IC50) with V79 came out at 33 µg/mL (≈ 91.6 µM).

The values are drawn from ChEMBL document CHEMBL1127665, “Synthesis and antibacterial activity of new quinolones containing a 7-[3-(1-amino-1-methylethyl)-1-pyrrolidinyl] moiety. Gram-positive agents with excellent oral activity and low side-effect potential” (J Med Chem, 1994).
